As a reminder, the pEC50 is −log10 of the EC50, conventionally taken in molar units. Read a high pEC50 as a small EC50.

The record followed here is ChEMBL document CHEMBL1142354, “Synthesis and biological evaluation of (hetero)arylmethyloxy- and arylmethylamine-phenyl derivatives as potent P-glycoprotein modulating agents” (J Med Chem, 2008).

The target of data set [1] is T1, ATP-dependent translocase ABCB1 (Homo sapiens, UniProt P08183). Kind of data set: Activation of human P-glycoprotein ATPase in Caco-2 cells assessed as ATP depletion at 100 uM. The following applies: caco-2, 100 µM. Format: cell-based.
The target in data set [2] is T1, ATP-dependent translocase ABCB1. Kind of data set: Inhibition of human P-glycoprotein mediated [3H]vinblastine transport in human Caco-2 cells. Format: cell-based.
Another data set deals with Caco-2. Kind of data set: Ratio of permeability from basolateral to apical side over apical to basolateral side in human Caco-2 cells. Background: Caco-2 cells form a polarised layer with tight junctions and transporters.
The target in data set [3] is T2, Broad substrate specificity ATP-binding cassette transporter ABCG2 (Homo sapiens, UniProt Q9UNQ0).
T2 sequence (Q9UNQ0 whole entry): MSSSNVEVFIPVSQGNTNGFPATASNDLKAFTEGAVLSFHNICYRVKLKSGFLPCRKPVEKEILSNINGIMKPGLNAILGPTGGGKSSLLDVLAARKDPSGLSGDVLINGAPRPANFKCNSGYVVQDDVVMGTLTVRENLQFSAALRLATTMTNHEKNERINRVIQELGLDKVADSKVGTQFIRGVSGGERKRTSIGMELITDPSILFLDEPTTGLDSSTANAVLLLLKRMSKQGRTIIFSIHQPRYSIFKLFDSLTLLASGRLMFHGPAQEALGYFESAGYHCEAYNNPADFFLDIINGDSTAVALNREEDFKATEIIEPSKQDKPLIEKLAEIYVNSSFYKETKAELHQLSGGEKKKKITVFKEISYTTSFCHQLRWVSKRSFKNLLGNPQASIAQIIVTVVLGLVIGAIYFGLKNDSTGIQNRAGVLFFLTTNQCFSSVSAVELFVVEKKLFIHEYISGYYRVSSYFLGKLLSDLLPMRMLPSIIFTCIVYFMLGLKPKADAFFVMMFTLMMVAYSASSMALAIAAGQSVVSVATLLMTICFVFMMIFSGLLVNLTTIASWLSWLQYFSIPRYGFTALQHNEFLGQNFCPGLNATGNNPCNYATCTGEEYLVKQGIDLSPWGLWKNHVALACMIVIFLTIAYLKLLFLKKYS
Kind of data set: Inhibition of human BCRP pump mediated [3H]mitoxantrone transport in human Caco-2 cells. It counts as cell-based. The gist of the method:
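Caco-2 cells were grown 21 days on multiscreen filters at 10 000 cells/well, and monolayers were used at TEER >800 Ω×cm². 20 nM [³H]-mitoxantrone was added basolaterally with or without compound (0.20–400 µM) for 120 min at 37 °C, and apical appearance was scintillation-counted. Percent inhibition at each concentration gave EC50; three independent determinations, triplicate samples.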

Data set [4] can be described thus: Cytotoxicity against human Adr cells assessed as LDH release upto 50 uM after 48 hrs. It counts as cell-based. In a few lines: (§1)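 MCF-7/Adr cells, which overexpress P-gp, were exposed in complete medium with or without test compound. LDH released into the medium was read with CytoTox-One substrate mix: 10 min at room temperature in the dark, then stop solution, fluorescence ex 560/em 590 nm. Cytotoxicity % is (treated LDH − medium background)/(total LDH of lysed untreated cells − background) × 100.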
(LDH in the medium is a marker of cell lysis.)

The test system of data set [5] is MCF7. Description: Cytotoxicity against adriamycin-resistant human MCF7 cells assessed as LDH release at 1 uM after 48 hrs. It counts as cell-based. Conditions: mcf7, 48 h; call rule not given here. The gist of the method: as §1
Data set [6] relates to MCF7. Description: Cytotoxicity against human MCF7 cells assessed as LDH release upto 50 uM after 48 hrs. It counts as cell-based. The following applies: mcf7, 48 h.

pEC50: −log10 of the molar value.

T1 sequence (P08183 whole entry): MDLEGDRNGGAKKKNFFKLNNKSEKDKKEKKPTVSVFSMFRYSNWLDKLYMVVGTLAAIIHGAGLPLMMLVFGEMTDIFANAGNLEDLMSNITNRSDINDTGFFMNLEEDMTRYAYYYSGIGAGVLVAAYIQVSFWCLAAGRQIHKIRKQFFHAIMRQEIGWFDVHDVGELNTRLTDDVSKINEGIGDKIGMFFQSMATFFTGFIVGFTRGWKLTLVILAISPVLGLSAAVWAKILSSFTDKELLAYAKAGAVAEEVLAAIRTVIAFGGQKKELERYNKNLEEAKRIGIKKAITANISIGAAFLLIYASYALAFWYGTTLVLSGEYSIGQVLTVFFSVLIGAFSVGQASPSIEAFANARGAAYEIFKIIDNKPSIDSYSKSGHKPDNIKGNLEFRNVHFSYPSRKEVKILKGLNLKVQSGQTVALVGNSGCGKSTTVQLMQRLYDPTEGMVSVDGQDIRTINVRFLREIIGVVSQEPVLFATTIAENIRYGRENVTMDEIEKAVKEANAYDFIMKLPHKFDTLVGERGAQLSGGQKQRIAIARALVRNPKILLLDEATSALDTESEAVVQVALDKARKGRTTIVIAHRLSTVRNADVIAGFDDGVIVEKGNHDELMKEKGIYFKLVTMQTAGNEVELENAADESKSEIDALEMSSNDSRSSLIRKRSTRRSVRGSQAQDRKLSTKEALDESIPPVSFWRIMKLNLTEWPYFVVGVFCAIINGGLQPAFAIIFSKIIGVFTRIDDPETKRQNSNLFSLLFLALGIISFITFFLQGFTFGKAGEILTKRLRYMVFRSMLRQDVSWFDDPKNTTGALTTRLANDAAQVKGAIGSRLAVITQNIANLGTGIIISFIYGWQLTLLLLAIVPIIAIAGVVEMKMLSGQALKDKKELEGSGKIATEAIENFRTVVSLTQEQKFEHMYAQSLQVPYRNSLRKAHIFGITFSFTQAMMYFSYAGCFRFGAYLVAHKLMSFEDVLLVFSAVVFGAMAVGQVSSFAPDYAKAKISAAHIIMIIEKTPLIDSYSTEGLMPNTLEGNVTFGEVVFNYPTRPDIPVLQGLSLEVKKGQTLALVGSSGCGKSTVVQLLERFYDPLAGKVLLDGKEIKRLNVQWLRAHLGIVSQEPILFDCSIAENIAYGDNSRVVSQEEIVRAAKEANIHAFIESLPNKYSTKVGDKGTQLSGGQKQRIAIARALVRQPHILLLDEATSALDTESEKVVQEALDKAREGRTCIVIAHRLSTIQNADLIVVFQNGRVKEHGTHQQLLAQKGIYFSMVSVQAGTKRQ

With `c1ccc(CCc2ccccc2OCc2cccnc2)cc1`, the outcome in data set [1] was Active.

In turn, `COc1cc(COc2ccccc2CCc2ccccc2)cc(OC)c1` had a pEC50 in data set [2] of 5.80. Moreover, in data set [1], the Activity result is on record as “Not Active”. In addition, the Ratio in the data set with Caco-2 worked out at 5.7.

Consider `COc1cccc(CCc2ccccc2OCc2ccccc2OC)c1`, for which, in data set [2], the pEC50 was 4.92. In data set [1], the Activity result was “Not Active”. Further, the Ratio with Caco-2 came to 8.7.

`COc1cccc(CCc2ccccc2OCc2cccc(OC)c2)c1`: the Activity result in data set [1] is reported as “Not Active”. The Ratio in the data set on Caco-2 was found to be 13.

Consider `COc1cc2c(cc1OC)CN(CCc1ccc(NC(=O)c3cccc4c(=O)c5cccc(OC)c5[nH]c34)cc1)CC2`, for which the Activity result in data set [1] is on record as “Not Active”.

For the compound `COc1cccc(CCc2ccccc2OCc2ccccc2)c1`, in data set [1], the Activity entry is “Not Active”.

`c1ccc(CCc2ccccc2OCc2ccncc2)cc1` gave a pEC50 in data set [2] of 4.74. Further, in data set [1], the outcome was Active. Besides, in the data set with Caco-2, the Ratio is 1.3.

For `c1ccc(CCc2ccccc2OCc2ccccn2)cc1`, the Activity result in data set [1] is on record as “Not Active”.

Consider `COc1cccc(CCc2ccccc2NCc2cccc(OC)c2)c1`, for which the pEC50 in data set [2] is 6.32; in data set [3], 5.15. Besides, the Activity result in data set [1] is recorded as “Not Active”; in data set [4] it was 10%. Also, the Ratio with Caco-2 was 2.9.

As to `c1ccc(CCc2ccccc2OCc2ccccc2)cc1`, the pEC50 in data set [2] is less than 3.00. In addition, the outcome in data set [1] was Active.

`COc1cccc(CCc2ccccc2OCc2ccncc2)c1`: the pEC50 in data set [2] was 6.07. For the same compound, the Activity result in data set [1] was “Active”; in the data set on MCF7 [5], 50%. For the same compound, the Ratio with Caco-2 stood at 2.1.

In the case of `COc1ccc(COc2ccccc2CCc2cccc(OC)c2)cc1`, in data set [2], the pEC50 was 5.28. Also, the Activity entry in data set [1] is reported as “Not Active”. Moreover, the Ratio in the data set with Caco-2 amounted to 7.6.

On to `COc1cccc(CCc2ccccc2OCc2cc(OC)cc(OC)c2)c1`, for which the pEC50 in data set [2] is 5.60. Also, the Activity entry in data set [1] is on record as “Not Active”. Besides, in the data set with Caco-2, the Ratio is 6.7.

Take `COc1cccc(CCc2ccccc2NCc2cccc(OC)c2OC)c1`: the pEC50 in data set [2] is 7.07; in data set [3] it was 5.82. Further, the Activity result (in data set [1]; in the data set on MCF7 [6]; in data set [4]) was “Not Active” in each case. In addition, in the data set with Caco-2, the Ratio is 5.5.

`COc1cccc(COc2ccccc2CCc2ccccc2)c1OC`: the pEC50 is 6.10 in data set [2] and 4.12 in data set [3]. Also, the Activity result (in data set [1]; with MCF7 [6]; in data set [4]) was “Not Active” each time. The Ratio with Caco-2 is reported as 0.95.

As to `COc1cccc(CCc2ccccc2NCc2ccc(OC)c(OC)c2)c1`, the pEC50 is 6.74 in data set [2] and 6.30 in data set [3]. The Activity entry (in data set [1]; with MCF7 [6]; in data set [4]) was “Not Active” in each case. For the same compound, in the data set on Caco-2, the Ratio turned out to be 5.6.

On to `COc1cccc(CCc2ccccc2OCc2ccccn2)c1`, for which the Activity entry in data set [1] is “Not Active”.

As to `COc1ccc(COc2ccccc2CCc2ccccc2)cc1OC`, the pEC50 in data set [2] was 6.12; in data set [3], 4.24. Moreover, the Activity entry in data set [1] is on record as “Not Active”; in data set [4], 10%. In the data set with Caco-2, the Ratio was 2.1.

For the compound `COc1cccc(CCc2ccccc2OCc2cccnc2)c1`, the pEC50 in data set [2] is less than 3.00. Moreover, the result in data set [1] was Active.

`COc1ccccc1COc1ccccc1CCc1ccccc1`: in data set [2], the negative-log EC50 (pEC50) was 4.70. Further, in data set [1], the Activity result is recorded as “Not Active”. Besides, the Ratio in the data set with Caco-2 is listed as 1.4.

`COc1cccc(CCc2ccccc2OCc2cccc(OC)c2OC)c1`: the Activity entry in data set [1] is “Active”; with MCF7 [6] it was “Not Active”; in data set [4] it was “Not Active”. For the same compound, the pEC50 in data set [3] is 3.92.

In data set [2], `COc1cccc(CCc2ccccc2NCc2cc(OC)cc(OC)c2)c1` gave a pEC50 of 6.05. Further, the Activity result (in data set [1]; in the data set with MCF7 [6]; in data set [4]) was “Not Active” in each case. The Ratio in the data set on Caco-2 was 6.9.

Compound `COc1ccc(COc2ccccc2CCc2ccccc2)cc1` gave a pEC50 in data set [2] of 5.51. In addition, the Activity result in data set [1] is given as “Not Active”. The Ratio in the data set on Caco-2 was 5.1.

Regarding `COc1cccc(CCc2ccccc2OCc2ccc(OC)c(OC)c2)c1`, the values for the pEC50 in data set [2] and in data set [3] were 6.19 and 3.82, respectively. For the same compound, the Activity result (in data set [1]; with MCF7 [6]; in data set [4]) was “Not Active” each time. In the data set with Caco-2, the Ratio is recorded as 5.1.
